ChEMBL document CHEMBL1687821, “In vivo and in vitro efficacy of chloroquine against Plasmodium malariae and P. ovale in Papua, Indonesia” (Antimicrob Agents Chemother, 2011)

How the values were obtained:
Plasmodium malariae [1] = test: Antimalarial activity against Plasmodium malariae ring stage infected in red blood cells in presence of AB+ human serum by drug susceptibility assay; format: functional, organism-based
How it was run: (§1)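 Field isolates from venous blood, leukocytes removed on CF11 column. Modified WHO schizont-maturation microtest at 2% hematocrit in McCoy's 5A with 20% AB+ serum, 11 twofold dilutions (chloroquine top 5,910 nM). Candle jar, 37.5°C, 15–56 h, stopped at >40% schizonts in the drug-free control. Schizonts (≥5 chromatin dots) per 200 asexual parasites, normalized to control. IC50 from inhibitory sigmoid Emax fit. Isolates grouped by predominant stage at start.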

Plasmodium ovale [2] = test: Antimalarial activity against Plasmodium ovale ring stage infected in red blood cells in presence of AB+ human serum by drug susceptibility assay; format: functional; how it was run: as §1
Plasmodium malariae [3] = test: Antimalarial activity against Plasmodium malariae trophozoite stage infected in red blood cells in presence of AB+ human serum by drug susceptibility assay; format: functional, organism-based; how it was run: as §1
Plasmodium ovale [4] = test: Antimalarial activity against Plasmodium ovale trophozoite stage infected in red blood cells in presence of AB+ human serum by drug susceptibility assay; format: functional; how it was run: as §1
Plasmodium malariae [5] = test: Antimalarial activity against Plasmodium malariae in patients assessed as parasite reduction ratio at 25 mg/kg, po after 48 hrs; format: functional
How it was run: (§2)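 Oral chloroquine tablets (150 mg base each) at 25 mg/kg over 3 days, all doses supervised; dose repeated once if vomited within 60 min. Parasitemia counted on Giemsa-stained thick films as parasites per 200 WBCs by an expert microscopist. Reduction ratio taken at 48 h.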

Plasmodium ovale [6] = test: Antimalarial activity against Plasmodium ovale in patients assessed as parasite reduction ratio at 25 mg/kg, po after 48 hrs; format: functional; how it was run: as §2

Row | IC50 (Plasmodium malariae [1]) [nM] | IC50 (Plasmodium ovale [2]) [nM] | IC50 (Plasmodium malariae [3]) [nM] | IC50 (Plasmodium ovale [4]) [nM] | SMILES | Ratio (Plasmodium malariae [5]) | Ratio (Plasmodium ovale [6])
1 | 36.8 | 23.8 | 46.9 | – | OC(c1cc(C(F)(F)F)nc2c(C(F)(F)F)cccc12)C1CCCCN1 (stereo not drawn) [MEFLOQUINE] | – | –
2 | 29 | 10.2 | 38.4 | 7.57 | Clc1ccc2c(N3CCN(CCCN4CCN(c5ccnc6cc(Cl)ccc56)CC4)CC3)ccnc2c1 [PIPERAQUINE] | – | –
3 | 4.1 | 0.72 | 7.8 | – | COc1ccc2nc3cc(Cl)ccc3c(Nc3cc(CN4CCCC4)c(O)c(CN4CCCC4)c3)c2n1 [PYRONARIDINE] | – | –

Second part, the molecule before the results:

Row | SMILES | IC50 (Plasmodium malariae [1]) [nM] | IC50 (Plasmodium ovale [2]) [nM] | IC50 (Plasmodium malariae [3]) [nM] | IC50 (Plasmodium ovale [4]) [nM] | Ratio (Plasmodium malariae [5]) | Ratio (Plasmodium ovale [6])
4 | CCN(CC)Cc1cc(Nc2ccnc3cc(Cl)ccc23)ccc1O | 21.7 | 4.3 | 19.1 | – | – | –
5 | C[C@H]1[C@H](OC(=O)CCC(=O)O)O[C@@H]2O[C@@]3(C)CC[C@H]4[C@H](C)CC[C@@H]1[C@@]24OO3 [ARTESUNATE] | 1.77 | 1.16 | 2.84 | 1.28 | – | –
6 | CCN(CC)CCCC(C)Nc1ccnc2cc(Cl)ccc12 (stereo not drawn) [CHLOROQUINE] | 14 | 7.8 | 128 | 23.2 | 86 | 150
